Assay results reported in ChEMBL document CHEMBL1135284 (Bioorg Med Chem Lett, 2002).

Tests used:
Rattus norvegicus [1] = assay: Activated partial thromboplastin time was determined after (iv) bolus dose of 0.75 mg/kg followed by an infusion of 50 ug/kg/min in rat arterial thrombosis model; type: functional
Rattus norvegicus [2] = assay: Mean occlusion time after (iv) bolus dose of 0.75 mg/kg followed by an infusion of 50 ug/kg/min was determined in rat arterial thrombosis model; type: functional
Rattus norvegicus [3] = assay: Thrombin time was determined after (iv) bolus dose of 0.75 mg/kg followed by an infusion of 50 ug/kg/min in rat arterial thrombosis model; type: functional
[4] = Oral bioavailability; type: ADME, organism-based; settings: rat, in vivo
Outline: (§1)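 Conscious rats dosed by oral route (30 mg/kg) and iv bolus (0.15 mg/kg). Thrombin time tracked over time after each dose. %F derived by comparing areas under the TT-versus-time curves for the two routes.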

[5] = Bioavailability was reported; type: ADME, organism-based; settings: rat, in vivo; outline: as §1

Structure (SMILES) | aPTT (Rattus norvegicus [1]) | MOT (Rattus norvegicus [2]) | TT (Rattus norvegicus [3]) | bioavailability [4] | bioavailability [5]
N/C(=N/O)N1CCC(CNC(=O)[C@@H]2CC[C@H]3CN(C(=O)CC(c4ccccc4)c4ccccc4)CC(=O)N32)CC1 | 23 s | 35 min | 63 s |  | 
Cc1cc(C(=N)N)ccc1CNC(=O)[C@@H]1CC[C@H]2CN(S(=O)(=O)C(c3ccccc3)c3ccccc3)CC(=O)N21 | 42 s | >60 min | 354 s |  | 
N=C(N)c1ccc(CNC(=O)[C@@H]2CC[C@H]3CN(S(=O)(=O)C(c4ccccc4)c4ccccc4)CC(=O)N32)cc1 | 54 s | 51 min | 631 s |  | 
N=C(N)N1CCC(CNC(=O)[C@@H]2CC[C@H]3CN(C(=O)CC(c4ccccc4)c4ccccc4)CC(=O)N32)CC1 | 29 s | 21 min | 85 s |  | 
Nc1ccc(CNC(=O)[C@@H]2CC[C@H]3CN(S(=O)(=O)CC(c4ccccc4)c4ccccc4)CC(=O)N32)cn1 | 19 s | 30 min | 51 s |  | 
N=C(N)c1ccc(CNC(=O)[C@@H]2CC[C@H]3CN(S(=O)(=O)CC(c4ccccc4)c4ccccc4)CC(=O)N32)cc1 | 74 s | >60 min | 636 s |  | 
N/C(=N/O)N1CCC(CNC(=O)[C@@H]2CC[C@H]3CN(S(=O)(=O)CC(c4ccccc4)c4ccccc4)CC(=O)N32)CC1 | 26 s | 45 min | 148 s | 0.7% | 
Cc1nc(N)ccc1CNC(=O)[C@@H]1CC[C@H]2CN(S(=O)(=O)C(c3ccccc3)c3ccccc3)CC(=O)N21 | 27 s | >60 min | 102 s |  | 
N=C(N)N1CCC(CNC(=O)[C@@H]2CC[C@H]3CN(S(=O)(=O)C(c4ccccc4)c4ccccc4)CC(=O)N32)CC1 | 28 s | 52 min | 154 s |  | 
N/C(=N/O)N1CCC(CNC(=O)[C@@H]2CC[C@H]3CN(S(=O)(=O)CCc4ccccc4)CC(=O)N32)CC1 | 25 s | 49 min | 146 s | 2.7% | 
N=C(N)N1CCC(CNC(=O)[C@@H]2CC[C@H]3CN(S(=O)(=O)CC(c4ccccc4)c4ccccc4)CC(=O)N32)CC1 | 35 s | 36 min | 214 s | 2.2% | 
N/C(=N/O)N1CCC(CNC(=O)[C@@H]2CC[C@H]3CN(S(=O)(=O)C(c4ccccc4)c4ccccc4)CC(=O)N32)CC1 | 28 s | 46 min | 230 s | 1.9% | 
N=C(N)c1ccc(CNC(=O)[C@@H]2CC[C@H]3CN(S(=O)(=O)Cc4ccccc4)CC(=O)N32)cc1 |  |  |  | ~0.5% | 
N=C(N)[C@H]1CC[C@H](CNC(=O)[C@@H]2CC[C@H]3CN(S(=O)(=O)C(c4ccccc4)c4ccccc4)CC(=O)N32)CC1 | 54 s | 44 min | 724 s | 0.1% | 
N/C(=N\O)N1CCC(CNC(=O)[C@@H]2CC[C@H]3CN(S(=O)(=O)Cc4ccccc4)CC(=O)N32)CC1 |  |  |  | ~0.5% | 
N[C@H]1CC[C@H](CNC(=O)[C@@H]2CC[C@H]3CN(S(=O)(=O)C(c4ccccc4)c4ccccc4)CC(=O)N32)CC1 | 44 s | >60 min | 216 s |  | 
N[C@H]1CC[C@H](CNC(=O)[C@@H]2CC[C@H]3CN(S(=O)(=O)CC(c4ccccc4)c4ccccc4)CC(=O)N32)CC1 | 35 s | 37 min | 150 s |  | 1.5%
